Measured values as given in ChEMBL document CHEMBL1143709, “Human and rat monoamine oxidase-A are differentially inhibited by (S)-4-alkylthioamphetamine derivatives: insights from molecular modeling studies” (Bioorg Med Chem, 2007).

How the values were obtained:
[1] = target: T1, Amine oxidase [flavin-containing] B (Rattus norvegicus, UniProt P19643); experiment: Inhibition of rat brain MAOB
T1 sequence (P19643 whole entry): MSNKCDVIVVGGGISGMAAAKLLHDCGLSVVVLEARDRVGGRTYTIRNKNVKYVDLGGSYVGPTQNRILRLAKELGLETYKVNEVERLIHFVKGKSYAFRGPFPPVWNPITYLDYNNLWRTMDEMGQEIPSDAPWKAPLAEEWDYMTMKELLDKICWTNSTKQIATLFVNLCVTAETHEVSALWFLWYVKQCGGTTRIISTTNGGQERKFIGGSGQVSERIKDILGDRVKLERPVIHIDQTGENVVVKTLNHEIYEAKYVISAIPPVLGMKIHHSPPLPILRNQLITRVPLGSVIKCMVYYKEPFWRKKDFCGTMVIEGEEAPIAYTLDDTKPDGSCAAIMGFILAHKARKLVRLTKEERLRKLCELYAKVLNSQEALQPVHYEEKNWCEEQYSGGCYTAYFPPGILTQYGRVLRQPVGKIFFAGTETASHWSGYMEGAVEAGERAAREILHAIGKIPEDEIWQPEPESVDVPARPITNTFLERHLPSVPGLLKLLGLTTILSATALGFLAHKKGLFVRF
In short: (§1)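 Enzyme was a crude brain mitochondrial suspension from male Sprague–Dawley rats (180–220 g). Substrates were 5-HT 100 μM for MAO-A and DMAPEA 5 μM for MAO-B. Substrates and metabolites were measured by C18 reverse-phase HPLC with electrochemical detection. IC50 was taken from % inhibition versus -log concentration, at least two experiments in triplicate, mean ± SD. Ki came from Cheng-Prusoff.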

[2] = target: T2, Amine oxidase [flavin-containing] B (Homo sapiens, UniProt P27338); experiment: Inhibition of human recombinant MAOB expressed in Pichia pastoris
T2 sequence (P27338 whole entry): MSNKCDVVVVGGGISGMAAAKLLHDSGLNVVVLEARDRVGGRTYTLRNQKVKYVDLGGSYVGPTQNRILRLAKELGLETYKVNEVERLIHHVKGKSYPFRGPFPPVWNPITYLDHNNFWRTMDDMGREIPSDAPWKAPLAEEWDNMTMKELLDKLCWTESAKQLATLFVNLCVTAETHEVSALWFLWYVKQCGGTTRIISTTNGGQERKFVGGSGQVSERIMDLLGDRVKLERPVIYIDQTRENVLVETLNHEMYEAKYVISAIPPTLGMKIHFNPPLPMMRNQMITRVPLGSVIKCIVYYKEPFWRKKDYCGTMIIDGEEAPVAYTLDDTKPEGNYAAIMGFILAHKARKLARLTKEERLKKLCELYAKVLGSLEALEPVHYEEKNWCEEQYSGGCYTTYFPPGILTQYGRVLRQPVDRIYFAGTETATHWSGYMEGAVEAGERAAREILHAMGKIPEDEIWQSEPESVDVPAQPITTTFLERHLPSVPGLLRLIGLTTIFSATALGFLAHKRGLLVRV
In short: (§2)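 Purified recombinant enzyme desalted on Sephadex G-25 into 50 mM potassium phosphate pH 7.5 with 0.8% β-octyl-glucoside. Activity was read spectrophotometrically with and without inhibitor in 50 mM HEPES pH 7.5 with 0.5% reduced Triton X-100 at 25°C. Substrates were kynuramine for MAO-A and benzylamine for MAO-B.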

[3] = target: T3, Amine oxidase [flavin-containing] A (Rattus norvegicus, UniProt P21396); experiment: Inhibition of rat brain MAOA; in short: as §1
T3 sequence (P21396 whole entry): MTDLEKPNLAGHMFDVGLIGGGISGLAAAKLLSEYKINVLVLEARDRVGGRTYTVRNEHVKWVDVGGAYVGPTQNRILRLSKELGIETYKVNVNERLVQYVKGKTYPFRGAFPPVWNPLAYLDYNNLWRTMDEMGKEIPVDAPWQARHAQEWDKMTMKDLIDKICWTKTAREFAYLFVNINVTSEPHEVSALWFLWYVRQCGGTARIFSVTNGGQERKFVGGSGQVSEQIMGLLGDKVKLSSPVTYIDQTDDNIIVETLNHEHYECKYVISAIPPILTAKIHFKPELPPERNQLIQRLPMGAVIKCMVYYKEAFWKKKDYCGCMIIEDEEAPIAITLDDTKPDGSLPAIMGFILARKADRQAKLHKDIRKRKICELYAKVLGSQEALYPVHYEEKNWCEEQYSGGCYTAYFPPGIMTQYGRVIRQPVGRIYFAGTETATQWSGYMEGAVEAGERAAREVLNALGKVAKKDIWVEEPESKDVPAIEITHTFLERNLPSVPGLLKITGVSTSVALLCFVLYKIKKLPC

[4] = target: T4, Amine oxidase [flavin-containing] A (Homo sapiens, UniProt P21397); experiment: Inhibition of human recombinant MAOA expressed in Pichia pastoris; in short: as §2
T4 sequence (P21397 whole entry): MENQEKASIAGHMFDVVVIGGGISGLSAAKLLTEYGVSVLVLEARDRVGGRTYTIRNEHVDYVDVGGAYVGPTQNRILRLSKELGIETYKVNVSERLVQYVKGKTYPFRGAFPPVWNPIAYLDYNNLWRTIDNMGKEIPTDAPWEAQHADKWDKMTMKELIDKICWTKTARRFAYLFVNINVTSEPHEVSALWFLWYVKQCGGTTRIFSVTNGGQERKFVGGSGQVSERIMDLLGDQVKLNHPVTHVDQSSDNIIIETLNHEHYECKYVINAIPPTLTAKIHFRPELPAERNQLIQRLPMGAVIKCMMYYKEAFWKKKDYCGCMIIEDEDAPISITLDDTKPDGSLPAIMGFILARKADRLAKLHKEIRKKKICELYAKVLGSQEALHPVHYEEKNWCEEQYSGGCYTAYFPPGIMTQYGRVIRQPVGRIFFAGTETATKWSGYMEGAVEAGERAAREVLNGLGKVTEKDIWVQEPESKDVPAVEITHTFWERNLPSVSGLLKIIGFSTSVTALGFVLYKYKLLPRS

Row | SMILES | Ki [1] [µM] | Ki [2] [µM] | Ki [3] [µM] | Ki [4] [µM]
1 | CCCSc1ccc(C[C@H](C)N)cc1 | 15000 | 14 | 0.115 | 0.03
2 | CCSc1ccc(C[C@H](C)N)cc1 | > 100 | > 100 | 0.054 | 0.075
3 | CCCCSc1ccc(C[C@H](C)N)cc1 | 8.92 | 4.58 | 0.392 | 0.022
4 | CSc1ccc(C[C@H](C)N)cc1 | > 100 |  | 0.245 | 0.133
